PAD4 FP inh = blocks human protein arginine deiminase 4; recombinant PAD4, RCA probe fluorescence polarization; inhibition, % at 6.36 µM; 330,000 compounds, 0.41% hits; AID 485272;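 active means percent inhibition above a cutoff equal to the mean of all tested compounds plus 3 SD, cut at about 15% in these data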
SIAE primary = human SIAE inhibition, primary screen. Q9HAT2. SIAE FP-Rh probe binding, fluorescence polarization. inhibition, % at 9.66 µM. 370,000 compounds, 0.69% hits;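 active means inhibition above a cutoff: mean of compounds within the control limits plus 3 SD of those, cut at about 17% in these data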
GSTO1 inh = counter-screen for RBBP9 inhibitors: inhibitors of human GSTO1 | P78417 | recombinant GSTO1, activity-based probe fluorescence polarization | inhibition, % at 5.96 µM | 300,000 compounds, 1.1% hits | AID 1974;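 active means inhibition above the campaign mean inhibition plus 3 SD, cut at about 35% in these data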
Target sequence (P78417 whole entry, looked up): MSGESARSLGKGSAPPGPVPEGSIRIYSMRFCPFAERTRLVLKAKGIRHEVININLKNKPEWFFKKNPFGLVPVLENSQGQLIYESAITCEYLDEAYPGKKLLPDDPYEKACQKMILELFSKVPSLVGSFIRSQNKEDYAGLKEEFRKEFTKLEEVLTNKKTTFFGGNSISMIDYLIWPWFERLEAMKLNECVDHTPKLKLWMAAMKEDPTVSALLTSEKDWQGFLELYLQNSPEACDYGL
RBBP9 inh = inhibitors of human serine hydrolase RBBP9 | 220,000 compounds, 0.2% hits | recombinant RBBP9, FP-Rh probe fluorescence polarization | inhibition, % at 7.94 µM;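 active means inhibition above the campaign mean of all tested compounds plus 3 SD, cut at about 14% in these data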
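Assay system: recombinant human RBBP9; Reagent: Serine-hydrolase probe FP-Rh, 375 nM pre-mixing; Doses: 7.94 µM single dose, 0.794% DMSO; Incubation: 30 min then 45 min, 25 °C; Detection: fluorescence polarization (mP), excitation 525 nm, emission 598 nm; Evaluation: percent inhibition from mP, scaled between DMSO and no-protein wells.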
PRMT1 FP inh = inhibitors of human PRMT1. Q99873. recombinant PRMT1, activity-based probe fluorescence polarization. inhibition, % at 2.79 µM. 370,000 compounds, 1.3% hits;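 active means inhibition above about 21% made by adding two undisclosed values, limit read from the data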
Target sequence (Q99873 whole entry, looked up): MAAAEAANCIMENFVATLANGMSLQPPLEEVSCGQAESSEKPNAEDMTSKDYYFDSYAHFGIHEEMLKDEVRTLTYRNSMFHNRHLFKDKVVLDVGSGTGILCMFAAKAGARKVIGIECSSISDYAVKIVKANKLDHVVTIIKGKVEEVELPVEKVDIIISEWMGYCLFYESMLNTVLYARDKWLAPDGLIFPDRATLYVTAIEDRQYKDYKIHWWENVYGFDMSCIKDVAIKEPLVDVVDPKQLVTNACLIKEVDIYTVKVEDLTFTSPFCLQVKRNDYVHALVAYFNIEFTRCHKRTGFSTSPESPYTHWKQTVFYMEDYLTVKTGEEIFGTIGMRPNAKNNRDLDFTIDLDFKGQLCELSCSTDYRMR
GSTO1 inh conf = GSTO1 (human) inhibition, confirmation | recombinant GSTO1, probe fluorescence polarization | inhibition, % at 5.96 µM | 2,400 compounds, 54% hits | shares compounds with GSTO1 inh;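 active means inhibition above the primary screen's cutoff, its mean inhibition plus 3 SD, cut at about 35% in these data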;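 further: loss of polarization as inhibitors block binding of rhodamine sulfonate ester activity probe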
GSTO1 recomb ABPP = blocks recombinant human glutathione S-transferase omega 1; shares compounds with GSTO1 inh; 130 compounds, 30% hits; inhibition, % at 1 µM; recombinant GSTO1, gel ABPP SE-Rh probe fluorescence;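 active means inhibition of the enzyme GSTO1 above about 75%, limit read from the data; inactive means inhibition below that limit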
Large screens that a line does not name were inactive (follow-up assays come after a bar, where shown). This is a sample that favours compounds with a hit; in the whole collection about 2.7% have one here.

O=[N+]([O-])c1ccccc1S(=O)(=O)N(CC1CO1)c1ccccc1 (centres undefined)	GSTO1 inh 98.4 (no result: RBBP9 inh) | GSTO1 inh conf 99.7 | GSTO1 recomb ABPP inactive
COc1ccc(CN2C(=O)CCCC2(C)c2nc3ccccc3[nH]2)cc1 (centres undefined)	none (no result: PAD4 FP inh, GSTO1 inh, RBBP9 inh)
O=C(Nc1ccccc1N1CCCC1)c1ccc([N+](=O)[O-])o1	none (no result: RBBP9 inh)
CCOC(=O)c1n[nH]n(-c2cc(Cl)cc(Cl)c2)c1=O	none
COC1(OC)N=C(N)C2(C#N)C(c3cccc(Oc4ccccc4)c3)C12C#N (centres undefined)	GSTO1 inh 64.7 | GSTO1 inh conf inactive
O=[N+]([O-])c1cccc(C=Nc2cccc3ccccc23)c1O	GSTO1 inh 41 (no result: RBBP9 inh) | GSTO1 inh conf inactive
Cc1ccc(NC(=O)CC2C(=O)OCC3CCCCN32)cc1Cl (centres undefined)	none
Cc1c(Cl)cccc1NC(=O)CSc1nnnn1C	none (no result: GSTO1 inh, RBBP9 inh)
COCCN1C=C2C(=O)C(C)(OC(=O)CCC(=O)OC)C(=O)C(Br)=C2C=C1c1ccc(OC)cc1 (centres undefined)	GSTO1 inh 54.8 (no result: SIAE primary, RBBP9 inh, PRMT1 FP inh) | GSTO1 inh conf 60.9
O=S1(=O)CCO[C@H]2Cc3ccccc3[C@H]2N1Cc1ccc(Cl)cc1	GSTO1 inh 37.7 (no result: RBBP9 inh) | GSTO1 inh conf inactive
COC1=CC(=O)CC(C)C12Oc1cc(OC)cc(OC)c1C2=O (centres undefined)	GSTO1 inh 47.1 (no result: RBBP9 inh) | GSTO1 inh conf inactive
O=C(NC(=S)NNC(=O)c1ccccc1O)c1cccnc1	none
COc1ccc(C(=O)c2ccc(Br)cc2)c(OC)c1OC	none (no result: PAD4 FP inh, GSTO1 inh, RBBP9 inh)
COc1ccc(N2C3=C(C(=O)CC(C)(C)C3)C(c3ccccc3OC)C3=C2CC(C)(C)CC3=O)cc1	none
CC1=NN(c2ccc(C(=O)O)cc2)C(=O)/C1=C\c1ccc(OC(=O)c2cccs2)cc1	GSTO1 inh 54.5 | GSTO1 inh conf inactive
O=C(Cc1ccccc1)NC1(O)C(=O)c2ccccc2C1=O	GSTO1 inh 72.4 | GSTO1 inh conf 75.4
COc1ccc(CCNCCC(c2ccccc2)c2ccccc2)cc1OC	none (no result: PAD4 FP inh, GSTO1 inh, RBBP9 inh)
Cc1ccc(CNC(=O)CSc2nc3ccsc3c(=O)n2Cc2ccccn2)cc1	none
c1ccc(COCCC2CO2)cc1 (centres undefined)	GSTO1 inh 61 (no result: SIAE primary, RBBP9 inh, PRMT1 FP inh) | GSTO1 inh conf 72 | GSTO1 recomb ABPP inactive
CC(C)CC(NS(=O)(=O)c1cccc(C(=O)O)c1)C(=O)O (centres undefined)	GSTO1 inh 50.6 | GSTO1 inh conf inactive
NC1=NC(=O)/C(=C/c2cc(Br)c(O)c(Br)c2)S1	GSTO1 inh 41.0 (no result: RBBP9 inh) | GSTO1 inh conf 81.3
Oc1ccc2ccccc2c1C1Nc2cccc3cccc(c23)N1	GSTO1 inh 41.9 (no result: SIAE primary, PRMT1 FP inh) | GSTO1 inh conf inactive
CCn1c(O)c(N=NC(=O)Cn2ccc(C(F)(F)F)n2)c2ccccc21	none
CC(=O)N1c2ccc(S(=O)(=O)N3CCC(C(=O)NCc4ccc(N(C)C)cc4)CC3)cc2CC1C (centres undefined)	none (no result: RBBP9 inh)
O=C1/C(=C\c2ccc(Br)cc2)SC(=S)N1NS(=O)(=O)c1ccccc1	none (no result: RBBP9 inh)
COc1cc(CNc2ccc(N3CCCCC3)cc2)ccc1OCC(=O)NC(C)(C)C	GSTO1 inh 47.3 (no result: RBBP9 inh) | GSTO1 inh conf inactive
CN1/C(=C\C=O)C(C)(C)c2ccccc21	none
Cc1cccc(-c2cc(=O)c(C(=O)O)cn2-c2ccc(F)cc2F)c1	none (no result: RBBP9 inh)
Nc1ccc(C(=O)Nc2nc3ccccc3s2)cc1	none
Cc1ccc(N(Cc2cc(=O)[nH]c3ccccc23)C(=O)CCl)c(C)c1	GSTO1 inh 64 (no result: RBBP9 inh) | GSTO1 inh conf 75 | GSTO1 recomb ABPP inactive
COCC(C)OC(=O)c1c(N)n(CC(C)C)c2nc3ccccc3nc12 (centres undefined)	GSTO1 inh 45.1 | GSTO1 inh conf inactive
CN(Cc1ccccc1)C(=O)c1[nH]cnc1C(=O)N[C@@H](CCCCNC(=O)OC(C)(C)C)C(=O)OC(C)(C)C	none (no result: SIAE primary, PRMT1 FP inh)
Cc1ccc(SC2=C(Sc3ccc(C)cc3)C(=O)c3ccccc3C2=O)cc1	GSTO1 inh 71.3 | GSTO1 inh conf inactive
Cc1ccc(S(=O)(=O)Oc2ccc(C3C4=C(CCCC4=O)N(CCC(=O)O)C4=C3C(=O)CCC4)cc2Cl)cc1	GSTO1 inh 61.8 | GSTO1 inh conf 60.8
Cc1cccc(C(=O)NC2C(=O)NNC2c2ccc(Cl)cc2)c1 (centres undefined)	GSTO1 inh 44.5 | GSTO1 inh conf inactive
Cc1ccccc1NC(=O)Cc1nc(CCl)cs1	GSTO1 inh 93.1 | GSTO1 inh conf 95.1 | GSTO1 recomb ABPP inactive
Nc1c(Cl)ncnc1N/N=C/c1cccc(O)c1	GSTO1 inh 45 | GSTO1 inh conf inactive
Cc1cc(/C=C2\SC(=S)NC2=O)c(C)n1-c1cccc(O)c1	GSTO1 inh 53.5 | GSTO1 inh conf 51.3
O=C(CSc1ncn[nH]1)Nc1ccc(Cl)c(Cl)c1	GSTO1 inh 51.7 | GSTO1 inh conf inactive
Oc1ccc(-c2nc(-c3ccc(O)c(O)c3)cs2)cc1	GSTO1 inh 47 | GSTO1 inh conf inactive
COc1ccc(NS(=O)(=O)c2ccc3c(c2)oc(=O)n3C)cc1Cl	GSTO1 inh 51.3 (no result: RBBP9 inh) | GSTO1 inh conf 57.4
CCOC(=O)C1(C(N)=O)OC1(c1ccc(Cl)cc1)c1ccccc1Cl (centres undefined)	none (no result: PAD4 FP inh, GSTO1 inh, RBBP9 inh)
O=C(NCc1ccco1)c1ccc(COc2ccc(Cl)cc2)cc1	none
Clc1ccc(-c2ccn[nH]2)cc1	none
Cc1cnc(C(=O)OCc2ccc(Br)cc2F)cn1	none (no result: RBBP9 inh)
COc1ccc2c(c1)CC/C(=C\Nc1ccc3c(c1)OCO3)C2=O	GSTO1 inh 68.7, PRMT1 FP inh 28.9 | GSTO1 inh conf 62.0
CCOC(=O)C1=C(SCC)c2cc3c(n2C1=O)CCCC3	GSTO1 inh 37.7 | GSTO1 inh conf inactive
O=C(O)c1ccc(N=N/C(=N\Nc2ccc(C(=O)O)cc2)c2ccccc2)cc1	GSTO1 inh 39.3 (no result: RBBP9 inh) | GSTO1 inh conf 67.4
O=C(Nc1ccc(Nc2ccccc2)cc1)c1ccc(F)cc1	none (no result: RBBP9 inh)
Cc1nn(-c2ccc(Cl)cc2)c2[nH]c(CCl)cc(=O)c12	GSTO1 inh 96.5 (no result: RBBP9 inh) | GSTO1 inh conf 97.9 | GSTO1 recomb ABPP inactive
COC(=O)CN(C#N)c1nc(NC(C)C)nc(OC)n1	none
CC(/C=C1\SC(=S)N(NS(=O)(=O)c2ccc(C)cc2)C1=O)=C\c1ccccc1	GSTO1 inh 47.6 | GSTO1 inh conf 36.0
Cc1cc(O)c(CN(C)C)c2c1C(=O)/C(=C/c1ccco1)O2	none (no result: RBBP9 inh)
O=C(Nc1ccccc1)c1cn(CCBr)cn1	GSTO1 inh 61.7 (no result: RBBP9 inh) | GSTO1 inh conf 73.0

High-throughput results as filed in PubChem BioAssay.
